How the values were obtained:
Pseudomonas aeruginosa [1] = assay: Antibacterial activity against Pseudomonas aeruginosa PA53 assessed as reduction in CFU at 60 uM after 6 hrs by time kill assay in presence of 4 ug/ml meropenem; format: functional
Method in brief: (§1)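 Time-kill: cultures were grown at 37 °C with shaking with compound (15 μM for BAA-1605, 60 μM for PA53), meropenem (1–32 μg/mL for BAA-1605, 1–64 μg/mL for PA53), or both. Samples taken at 2, 4, 6, 8 and 24 h were serially diluted in CAMHB, plated on nutrient agar, incubated overnight at 37 °C, and colonies counted.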

Acinetobacter baumannii [2] = assay: Antibacterial activity against Acinetobacter baumannii ATCC BAA-1605 assessed as meropenem MIC at 30 uM after 6 hrs in presence of 10% bovine plasma by time kill assay (Rvb meropenem MIC in absence of plasma= 0.5 ug/ml); format: functional; settings: ATCC BAA-1605, 6 h
Method in brief: (§2)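 Meropenem MIC against A. baumannii BAA-1605 in CAMHB containing 10% bovine plasma, with compound held at fixed 15, 20, 25 or 30 μM. Parallel runs were done in CAMHB without plasma.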

Acinetobacter baumannii [3] = assay: Antibacterial activity against Acinetobacter baumannii ATCC BAA-1605 assessed as reduction in CFU at 15 uM after 6 hrs by time kill assay in presence of 4 ug/ml meropenem; format: functional; method in brief: as §1
Acinetobacter baumannii [4] = assay: Antibacterial activity against Acinetobacter baumannii ATCC BAA-1605 assessed as fold reduction in meropenem MIC at 15 uM after 16 hrs by microdilution method; format: functional
Method in brief: (§3)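 MIC of each compound alone was determined first. Antibiotic MICs (imipenem or meropenem for A. baumannii; ceftazidime or meropenem for P. aeruginosa) were then measured with compound at fixed sub-MIC concentrations. Fold reduction is MIC without compound divided by MIC with compound.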

Acinetobacter baumannii [5] = assay: Antibacterial activity against Acinetobacter baumannii ATCC BAA-1605 assessed as fold reduction in imipenem MIC at 15 uM after 16 hrs by microdilution method; format: functional; method in brief: as §3
Acinetobacter baumannii [6] = assay: Antibacterial activity against Acinetobacter baumannii ATCC BAA-1605 assessed as complete inhibition of bacterial growth after 16 hrs by microdilution method; format: functional; settings: ATCC BAA-1605, 16 h; method in brief: as §3
Pseudomonas aeruginosa [7] = assay: Antibacterial activity against Pseudomonas aeruginosa PA53 assessed as reduction in CFU at 60 uM after 6 hrs by time kill assay in presence of 1 ug/ml meropenem; format: functional; method in brief: as §1
Pseudomonas aeruginosa [8] = assay: Antibacterial activity against Pseudomonas aeruginosa PA53 assessed as fold reduction in ceftazidime MIC at 60 uM after 16 hrs by microdilution method; format: functional; method in brief: as §3
Acinetobacter baumannii [9] = assay: Antibacterial activity against Acinetobacter baumannii ATCC BAA-1605 assessed as meropenem MIC at 20 uM after 6 hrs in presence of 10% bovine plasma by time kill assay (Rvb meropenem MIC in absence of plasma= 4 ug/ml); format: functional; settings: ATCC BAA-1605, 6 h; method in brief: as §2
Pseudomonas aeruginosa [10] = assay: Antibacterial activity against Pseudomonas aeruginosa PA53 assessed as reduction in CFU at 60 uM after 6 hrs by time kill assay; format: functional; method in brief: as §1
Acinetobacter baumannii [11] = assay: Antibacterial activity against Acinetobacter baumannii ATCC BAA-1605 assessed as cell death at 15 uM after 16 hrs by checkerboard assay in presence of meropenem; format: functional
Method in brief: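 Checkerboard in CAMHB with BAA-1605 at 5 × 10^5 CFU/mL. Compound and meropenem were each serially two-fold diluted along perpendicular axes, with one […] row and column giving each agent's MIC alone. ΣFIC = (combination MIC/MIC alone) for compound plus the same for antibiotic. ≤0.5 was taken as synergy, 0.5–2 as indifference, ≥2 as antagonism.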

Acinetobacter baumannii [12] = assay: Antibacterial activity against Acinetobacter baumannii ATCC BAA-1605 assessed as reduction in CFU at 15 uM after 6 hrs by time kill assay in presence of 1 ug/ml meropenem; format: functional; method in brief: as §1
Acinetobacter baumannii [13] = assay: Antibacterial activity against Acinetobacter baumannii ATCC BAA-1605 assessed as cell death at 15 uM after 16 hrs by checkerboard assay in presence of 10% bovine plasma; format: functional; settings: ATCC BAA-1605, Plasma
Method in brief: (§4)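 A. baumannii BAA-1605 MIC of compound alone, measured in cation-adjusted Mueller–Hinton broth (CAMHB) supplemented with 10% or 50% bovine plasma.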

Acinetobacter baumannii [14] = assay: Antibacterial activity against Acinetobacter baumannii ATCC BAA-1605 assessed as meropenem MIC at 15 uM after 6 hrs in presence of 10% bovine plasma by time kill assay (Rvb meropenem MIC in absence of plasma= 32 ug/ml); format: functional; settings: ATCC BAA-1605, 6 h; method in brief: as §2
Acinetobacter baumannii [15] = assay: Antibacterial activity against Acinetobacter baumannii ATCC BAA-1605 assessed as meropenem MIC at 25 uM after 6 hrs in presence of 10% bovine plasma by time kill assay (Rvb meropenem MIC in absence of plasma= 2 ug/ml); format: functional; settings: ATCC BAA-1605, 6 h; method in brief: as §2
Pseudomonas aeruginosa [16] = assay: Antibacterial activity against Pseudomonas aeruginosa PA53 assessed as fold reduction in meropenem MIC at 60 uM after 16 hrs by microdilution method; format: functional; method in brief: as §3
Acinetobacter baumannii [17] = assay: Antibacterial activity against Acinetobacter baumannii ATCC BAA-1605 assessed as cell death at 15 uM after 16 hrs by checkerboard assay in presence of 50% bovine plasma; format: functional; settings: ATCC BAA-1605, Plasma; method in brief: as §4
[18] = Hemolytic activity in sheep red blood cells up to 400 uM by UV spectrophotometry; format: ADME, cell-based, Ovis aries; settings: erythrocyte
Method in brief: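 Mechanically defibrinated sheep blood cells were washed three times by centrifugation in PBS and diluted 10-fold. Compound in PBS was added and samples shaken at 200 rpm for 1 h at 37 °C. Supernatant was diluted 40-fold in water and read at 540 nm. PBS served as zero-lysis control and 1% Triton X as 100% lysis control.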

Pseudomonas aeruginosa [19] = assay: Antibacterial activity against Pseudomonas aeruginosa PA53 assessed as complete inhibition of bacterial growth after 16 hrs by microdilution method; format: functional; settings: PA53, 16 h; method in brief: as §3
[20] = Cytotoxicity against human HaCaT cells after 12 to 18 hrs by MTT assay; format: cell-based; settings: read-out: TCID50
Method in brief: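 HaCaT keratinocytes were grown in 10% FBS–DMEM with penicillin/streptomycin, seeded at 8 × 10^4 cells/mL and grown overnight to 90% confluence. Serial dilutions (2.5 mM to 1.22 μM, duplicate) were applied overnight. MTT was added for 4 h in the dark, then SDS/HCl solubilizer for 12–18 h. Absorbance was read at 550 nm against a 670 nm reference.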

Acinetobacter baumannii [21] = assay: Antibacterial activity against Acinetobacter baumannii ATCC BAA-1605 assessed as reduction in CFU at 15 uM after 6 hrs by time kill assay; format: functional; method in brief: as §1

Cl.Nc1nc(-c2ccc(NC(=O)c3cc(Cl)cc(Cl)c3)cc2)c[nH]1
fold change (FC) (Pseudomonas aeruginosa [1]): 3.2
MIC (Acinetobacter baumannii [2]): 0.5 µg/mL
fold change (FC) (Acinetobacter baumannii [3]): 4
fold change (FC) (Acinetobacter baumannii [4]): 8
fold change (FC) (Acinetobacter baumannii [5]): 8
MIC (Acinetobacter baumannii [6]): 50 µM
fold change (FC) (Pseudomonas aeruginosa [7]): 3.2
fold change (FC) (Pseudomonas aeruginosa [8]): 16
MIC (Acinetobacter baumannii [9]): 16 µg/mL
fold change (FC) (Pseudomonas aeruginosa [10]): 2.49
fractional inhibitory concentration index (FICI) (Acinetobacter baumannii [11]): 0.375
fold change (FC) (Acinetobacter baumannii [12]): 4
MIC (Acinetobacter baumannii [13]): 50 µM
MIC (Acinetobacter baumannii [14]): 32 µg/mL
MIC (Acinetobacter baumannii [15]): 8 µg/mL
fold change (FC) (Pseudomonas aeruginosa [16]): 8
MIC (Acinetobacter baumannii [17]): 200 µM
Activity [18]: Non-toxic
MIC (Pseudomonas aeruginosa [19]): > 200 µM
CC50 [20]: 387 µM
fold change (FC) (Acinetobacter baumannii [21]): 2.53
